Measurements published in ChEMBL document CHEMBL4680191, “Discovery of novel akt1 inhibitor induces autophagy associated death in hepatocellular carcinoma cells” (Eur J Med Chem, 2020).
Activity calls are given as the source filed them. The calls are words filed in the database; no cut-off is given here.

What was measured:
Huh-7 [1] = assay: Antitumour activity against human Huh-7 cells xenografted in nude mouse assessed as increase in LC3-2 at 20 to 50 mg/kg, ip up to 15 days by immunohistochemical analysis; assay type: functional, organism-based; settings: dose 20-50 mg/kg, time day <=15
How it was run: (§1)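 Tumors came from Huh-7 xenografted nude mice dosed intraperitoneally at 25 or 50 mg/Kg for 15 days. For IHC, sections underwent microwave antigen retrieval (EDTA pH 8.0 or citrate pH 6.0), then primary antibody at 37 °C for 30-40 min. HRP polymer/secondary was applied for 30 min, with DAB development and control IgG.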

Homo sapiens = species on record: Homo sapiens; assay: Inhibition of full length human Akt1 […] mutant assessed as remaining activity at 1 uM using GRPRTSSFAEGKK as substrate incubated for 40 mins by scintillation counting method relative to control
How it was run: (§2)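 Eurofins KinaseProfiler kinase assay on human Akt1, Akt2 and Akt3. Compounds were tested at 1 µM. Residual kinase activity is reported as % of control.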

[2] = test system: RAC-beta serine/threonine-protein kinase (Homo sapiens), P31751 [S474D]; assay: Inhibition of full length human Akt2 S474D mutant assessed as remaining activity at 1 uM using GRPRTSSFAEGKK as substrate incubated for 40 mins by scintillation counting method relative to control; how it was run: as §2
RAC-beta serine/threonine-protein kinase (Homo sapiens), P31751 [S474D], sequence (P31751 whole entry S474D): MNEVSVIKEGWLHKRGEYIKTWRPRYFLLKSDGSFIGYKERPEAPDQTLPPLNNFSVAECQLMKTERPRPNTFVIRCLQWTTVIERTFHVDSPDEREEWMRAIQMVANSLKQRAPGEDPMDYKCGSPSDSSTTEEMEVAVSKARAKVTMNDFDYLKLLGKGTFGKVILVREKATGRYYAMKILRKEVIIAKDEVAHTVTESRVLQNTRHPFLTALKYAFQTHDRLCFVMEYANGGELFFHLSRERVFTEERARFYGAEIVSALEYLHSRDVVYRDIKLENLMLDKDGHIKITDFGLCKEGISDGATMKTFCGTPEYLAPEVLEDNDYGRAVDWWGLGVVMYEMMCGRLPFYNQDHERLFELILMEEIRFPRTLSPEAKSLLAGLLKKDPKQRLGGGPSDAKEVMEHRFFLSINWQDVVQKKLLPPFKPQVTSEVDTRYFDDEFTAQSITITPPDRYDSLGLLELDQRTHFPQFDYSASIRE

[3] = test system: RAC-gamma serine/threonine-protein kinase (Homo sapiens), Q9Y243 [S472D]; assay: Inhibition of full length human Akt3 S472D mutant assessed as remaining activity at 1 uM using GRPRTSSFAEGKK as substrate incubated for 40 mins by scintillation counting method relative to control; how it was run: as §2
RAC-gamma serine/threonine-protein kinase (Homo sapiens), Q9Y243 [S472D], sequence (Q9Y243 whole entry S472D): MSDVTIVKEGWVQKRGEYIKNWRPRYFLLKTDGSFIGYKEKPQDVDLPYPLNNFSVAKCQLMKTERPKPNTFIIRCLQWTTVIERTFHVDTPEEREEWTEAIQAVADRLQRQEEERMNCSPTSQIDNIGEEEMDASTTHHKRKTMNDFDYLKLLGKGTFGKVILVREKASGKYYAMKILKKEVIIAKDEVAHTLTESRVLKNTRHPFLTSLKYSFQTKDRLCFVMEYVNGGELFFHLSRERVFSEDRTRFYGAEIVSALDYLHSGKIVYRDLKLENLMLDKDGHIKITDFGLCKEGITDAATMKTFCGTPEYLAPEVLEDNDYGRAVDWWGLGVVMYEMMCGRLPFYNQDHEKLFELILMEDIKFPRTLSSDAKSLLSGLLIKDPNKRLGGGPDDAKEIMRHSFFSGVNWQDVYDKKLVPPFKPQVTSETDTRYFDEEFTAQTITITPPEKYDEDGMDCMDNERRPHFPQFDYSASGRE

[4] = Inhibition of full length human Akt1 […] mutant using GRPRTSSFAEGKK as substrate incubated for 40 mins by scintillation counting method
How it was run: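 Eurofins KinaseProfiler enzymatic assay on human Akt isoforms. IC50 values are the mean of at least three independent replicates ± standard deviation.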

Hep 3B2 = assay: Cytotoxicity against human Hep3B cells assessed as reduction in cell viability by MTT assay; assay type: functional, cell-based
How it was run: (§3)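 Hepatoma cells were grown in DMEM with 10% FBS and streptomycin, then treated with compounds. Viability was read by MTT.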

Huh-7 [5] = assay: Cytotoxicity against human Huh-7 cells assessed as reduction in cell viability by MTT assay; assay type: functional, cell-based; how it was run: as §3
Huh-7 [6] = assay: Induction of apoptosis in human Huh-7 cells assessed as early apoptotic cells at 0.1 uM by Annexin V/propidium iodide staining based flow cytometric analysis (reference value: 1.43%); assay type: functional
Huh-7 [7] = assay: Induction of apoptosis in human Huh-7 cells assessed as late apoptotic cells at 0.1 uM by Annexin V/propidium iodide staining based flow cytometric analysis (reference value: 3.15%); assay type: functional
Huh-7 [8] = assay: Induction of apoptosis in human Huh-7 cells assessed as necrotic cells at 0.2 uM by Annexin V/propidium iodide staining based flow cytometric analysis (reference value: 0.59%); assay type: functional
Huh-7 [9] = assay: Induction of apoptosis in human Huh-7 cells by Annexin V/propidium iodide staining based flow cytometric analysis; assay type: functional, cell-based; settings: dose 0.1-0.2 µM
Huh-7 [10] = assay: Induction of autophagy in human Huh-7 cells harboring GFP-LC3 assessed as increase in number of the autophagosome puncta at 0.2 uM after 6 hrs; assay type: functional, cell-based
How it was run: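 GFP-LC3-transfected cells were exposed to saline or compound for 6 h, then fixed with paraformaldehyde. Autophagosome puncta were scored by fluorescence of accumulated GFP-LC3.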

Huh-7 [11] = assay: Induction of apoptosis in human Huh-7 cells assessed as reduction in Bcl-2 expression at 0.1 to 0.2 uM Western blot analysis; assay type: functional, cell-based; settings: dose 0.1-0.2 µM
How it was run: (§4)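 Huh-7 cells were treated with or without compound. Total protein extracts were separated by SDS-PAGE and transferred to PVDF. Membranes were probed with primary antibodies, then HRP-conjugated secondary antibody (1:10,000), and detected by enhanced chemiluminescence.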

Huh-7 [12] = assay: Induction of autophagy in human Huh-7 cells harboring mCherry-GFP-LC assessed as increase in autophagosome puncta formation at 0.2 uM by fluorescence assay; assay type: functional, cell-based
Huh-7 [13] = assay: Induction of apoptosis in human Huh-7 cells assessed as upregulation of cleaved caspase-3 protein expression at 0.1 to 0.2 uM by Western blot analysis; assay type: functional, cell-based; settings: dose 0.1-0.2 µM; how it was run: as §4
Huh-7 [14] = assay: Induction of autophagy in human Huh-7 cells assessed as increase in LC3-2 protein expression at 0.1 to 0.2 uM by Western blot analysis; assay type: functional, cell-based; settings: dose 0.1-0.2 µM; how it was run: as §4
Huh-7 [15] = assay: Induction of autophagy flux arrest in human Huh-7 cells assessed as reduction in LAMP1 at 0.2 uM by immunofluorescence staining based assay; assay type: functional, cell-based
How it was run: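 Huh-7 cells with or without 0.2 µM compound were immunofluorescently co-stained for LC3 (autophagosome) and LAMP1 (lysosome). Co-localization was assessed by fluorescence imaging.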

Huh-7 [16] = assay: Induction of autophagy in human Huh-7 cells assessed as reduction in cell viability up to 72 hrs in presence of 3-MA by MTT assay; assay type: functional, cell-based; settings: time hrs <=72
Huh-7 [17] = assay: Induction of autophagy in human Huh-7 cells assessed as reduction in cell viability up to 72 hrs in presence of Baf-A1 by MTT assay; assay type: functional, cell-based; settings: time hrs <=72
Huh-7 [18] = assay: Induction of autophagy in human Huh-7 cells assessed as reduction in cathepsin B activity at 0.2 uM in presence of 3-MA; assay type: functional, cell-based
Huh-7 [19] = assay: Induction of autophagy in human Huh-7 cells assessed as reduction in cathepsin D activity at 0.2 uM in presence of 3-MA; assay type: functional, cell-based
Huh-7 [20] = assay: Antitumour activity against human Huh-7 cells xenografted in nude mouse assessed as increase in apoptotic cells at […], ip up to 15 days by TUNEL assay; assay type: functional, organism-based; settings: time day <=15
How it was run: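 Tumor sections came from Huh-7 xenografted nude mice given 25 or 50 mg/Kg intraperitoneally over 15 days. Apoptotic cells were detected by TUNEL staining.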

Huh-7 [21] = assay: Antitumour activity against human Huh-7 cells xenografted in nude mouse assessed as decrease in phosphorylation of AKT at 20 to 50 mg/kg, ip up to 15 days by immunohistochemical analysis; assay type: functional, organism-based; settings: dose 20-50 mg/kg, time day <=15; how it was run: as §1
[22] = Effect on total AKT level in human Huh-7 cells xenografted in nude mouse at 20 to 50 mg/kg, ip up to 15 days by immunohistochemical analysis; assay type: ADME, organism-based; settings: in vivo, 360 h, dose 20-50 mg/kg, time <=15 day; how it was run: as §1
Huh-7 [23] = assay: Antitumour activity against human Huh-7 cells xenografted in nude mouse assessed as decrease in Ki-67 at […], ip up to 15 days by immunohistochemical analysis; assay type: functional, organism-based; settings: time day <=15
How it was run: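 Subcutaneous Huh-7 xenografts in nude mice were dosed intraperitoneally at 25 or 50 mg/kg and followed over days 1–15. For IHC, tumour sections had microwave antigen retrieval in EDTA (pH 8.0) or citrate (pH 6.0) buffer. They were incubated with primary antibody at 37 °C for 30–40 min, then secondary antibody with HRP polymer for 30 min, and developed with DAB. Normal IgG served as negative control.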

Huh-7 [24] = assay: Antitumour activity against human Huh-7 cells xenografted in nude mouse assessed as decrease in p62/SQSTMI at 20 to 50 mg/kg, ip up to 15 days by immunohistochemical analysis; assay type: functional, organism-based; settings: dose 20-50 mg/kg, time day <=15; how it was run: as §1

Q: For `O=C(C(CNC1CCCC1)c1ccc(Cl)cc1)N1CCN(c2ncnc3sc4c(c23)CCC4)CC1` (stereo unspecified), which Activity (Huh-7 [1]) is on record?
A: Its Activity is “Active”.

Q: And the Activity (Homo sapiens)?
A: Its Activity is 1%.

Q: And the Activity [2]?
A: Its Activity is 63%.

Q: What about the Activity [3] of the same molecule?
A: The Activity was 22%.

Q: And the IC50 [4]?
A: Its IC50 is 34 nM.

Q: What about the IC50 (Hep 3B2) of the same molecule?
A: The IC50 was 131 nM.

Q: What about the IC50 (Huh-7 [5]) of the same molecule?
A: The IC50 was 76 nM.

Q: What about the Activity (Huh-7 [6]) of the same molecule?
A: The Activity was 5.15%.

Q: What about the Activity (Huh-7 [7]) of the same molecule?
A: Its Activity is 7.92%.

Q: What about the Activity (Huh-7 [8]) of the same molecule?
A: The Activity was 2.99%.

Q: What about the Activity (Huh-7 [9]) of the same molecule?
A: The Activity was “Dose-dependent effect”.

Q: What about the Activity (Huh-7 [10]) of the same molecule?
A: Its Activity is “Active”.

Q: What about the Activity (Huh-7 [11]) of the same molecule?
A: The Activity was “Active”.

Q: And the Activity (Huh-7 [12])?
A: Its Activity is “Active”.

Q: What about the Activity (Huh-7 [13]) of the same molecule?
A: The Activity was “Active”.

Q: What about the Activity (Huh-7 [14]) of the same molecule?
A: Its Activity is “Active”.

Q: What about the Activity (Huh-7 [15]) of the same molecule?
A: Its Activity is “Active”.

Q: And the Activity (Huh-7 [16])?
A: The Activity was “inactive”.

Q: What about the Activity (Huh-7 [17]) of the same molecule?
A: The Activity was “Active”.

Q: And the Activity (Huh-7 [18])?
A: Its Activity is “inactive”.

Q: What about the Activity (Huh-7 [19]) of the same molecule?
A: The Activity was “inactive”.

Q: And the Activity (Huh-7 [20])?
A: Its Activity is “Active”.

Q: And the Activity (Huh-7 [21])?
A: Its Activity is “Active”.

Q: What about the Activity [22] of the same molecule?
A: The Activity was “Non-Toxic”.

Q: What about the Activity (Huh-7 [23]) of the same molecule?
A: Its Activity is “Active”.

Q: And the Activity (Huh-7 [24])?
A: Its Activity is “Active”.
